Compound activity: PubChem, several laboratories
SUMO1-SIM PPI – alters human SUMO1 binding to SIM partners; P63165; SUMO1 binding to a labelled peptide, TR-FRET, 1 h; inhibition, % at 20 µM; 360,000 tested, 0.33% active; AID 602429; in the data active means inhibition above about 37%
Target sequence (P63165 whole entry, looked up): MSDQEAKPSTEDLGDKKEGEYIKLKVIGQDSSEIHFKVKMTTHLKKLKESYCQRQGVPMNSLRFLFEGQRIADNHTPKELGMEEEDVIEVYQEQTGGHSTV
GRK2 inh – human GRK2 inhibition via aptamer displacement. P25098. bead flow cytometry, FAM-aptamer displacement from GRK2. inhibition of aptamer binding, % at 10 µM. 330,000 tested, 0.59% active;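 active means inhibition of aptamer binding above 40%, roughly 3 SD of noise, on plates passing a quality check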;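 further: median bead fluorescence of bound FAM aptamer so fluorescent compounds give negative values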
DNMT1 inh – DNMT1 (human) enzyme inhibition; 360,000 tested, 0.83% active; P26358; inhibition (reported as % activation of signal), % at 10 µM; DNMT1 molecular beacon, Hinp1I cleavage, fluorescence; AID 588458; in the data active means inhibition above about 50%
Scp1 inh – blocks human Scp-1 phosphatase activity; Q9GZU7; Recombinant Scp1, phosphopeptide, malachite green phosphate absorbance; inhibition, % at 20 µM; 340,000 tested, 0.88% active;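 active means inhibition above about 50% at 20 µM, limit read from the data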;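 further: plate controls were DMSO wells with enzyme for no effect and wells lacking enzyme for full effect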
Target sequence (Q9GZU7 76-261 limits assumed): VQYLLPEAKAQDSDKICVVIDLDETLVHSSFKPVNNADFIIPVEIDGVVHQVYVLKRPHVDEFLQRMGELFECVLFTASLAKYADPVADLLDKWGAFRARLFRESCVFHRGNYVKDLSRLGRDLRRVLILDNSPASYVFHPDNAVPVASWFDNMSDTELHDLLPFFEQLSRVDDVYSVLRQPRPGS
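Test system: SCP-1 phosphatase catalytic domain, residues 76-261 | Compound dosing: One concentration, 20 µM, with 1.0% DMSO | Schedule: 45 min room-temperature reaction, 5 min colour, 30 min stabiliser | Detection: Absorbance at 630 nm | Read-out basis: % inhibition of SCP-1 phosphate liberation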
STEP block – STEP (human) phosphatase inhibition; P54829; recombinant STEP, OMFP fluorogenic substrate, fluorescence; inhibition, % at 20 µM; 360,000 tested, 0.25% active; AID 588621;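 active means inhibition at 20 µM, scaled per plate between control wells, above about 37%, limit read from the data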;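 further: 0% = DMSO with enzyme and substrate and 100% = substrate only without enzyme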
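Test system: STEP tyrosine phosphatase / Reagent: OMFP at 25 µM / Doses: 20 µM, 1% DMSO / Read-out: percent inhibition scaled to no-enzyme and uninhibited-enzyme controls, plate-pattern corrected / Detection: FITC-channel fluorescence of OMFP product / Medium: Bis-Tris buffer pH 6.0, 2.5 mM DTT, 0.005% Tween 20 / Schedule: 20 min at room temperature, dark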
LMPTP inh – blocks human LMPTP phosphatase; AID 651560; recombinant LMPTP-A, OMFP fluorogenic substrate, fluorescence intensity; 360,000 tested, 0.22% active; inhibition, % at 20 µM; P24666;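 active means compounds that cut the enzyme signal by at least half of the control window in the single-dose screen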;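 further: plate controls were DMSO wells with enzyme plus substrate for no effect and substrate without enzyme for full effect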
Target sequence (P24666 whole entry, looked up): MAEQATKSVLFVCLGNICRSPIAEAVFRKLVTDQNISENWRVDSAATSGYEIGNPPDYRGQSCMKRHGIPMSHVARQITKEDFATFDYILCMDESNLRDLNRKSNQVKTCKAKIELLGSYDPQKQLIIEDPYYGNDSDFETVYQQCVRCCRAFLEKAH
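Assay system: LMPTP-A enzyme. Input: 0.625 nM LMPTP-A final. Probe or stimulus: 400 µM OMFP. Compound dosing: single 20 µM dose. Schedule: 50 min dark incubation at room temperature. Detection: fluorescence intensity of OMFP turnover product. Read-out: percent inhibition versus substrate-only and uninhibited controls. Benchmarks: no-enzyme low control, uninhibited high control.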
Scp-1 conf – confirmation of human Scp-1 phosphatase inhibitors; shares compounds with Scp1 inh; AID 540281; inhibition, % at 20 µM; recombinant SCP-1 catalytic domain, phosphate release, malachite green absorbance; 2,500 tested, 61% active;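 further: plate controls were DMSO with enzyme for no effect and buffer wells lacking enzyme for full effect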
MG interference – counter-screen for Scp-1 inhibitors: colorimetric interference; shares compounds with Scp1 inh; Colorimetric interference counterscreen, malachite green absorbance 630 nm; apparent inhibition (interference), % at 20 µM; 2,500 tested, under 10 active; AID 540313;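 further: compounds added after enzyme reaction finished so only phosphate colour detection is probed; plate controls were DMSO wells with completed Scp-1 reaction for no effect and substrate wells lacking enzyme for full effect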
Scp1 DSF – Scp-1 (human) binding by thermal shift | Recombinant SCP1, Sypro Orange thermal shift Tm | 1,500 tested, 25% active | shares compounds with Scp1 inh | AID 540329 | thermal shift relative to vanadate control, % at 40 µM;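 active means substances whose mean melting-temperature shift, as a percentage of the reference inhibitor's shift, reaches about 5.3%, limit read from the data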;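 further: 0% = Tm of DMSO wells and 100% = Tm with sodium orthovanadate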
DNMT1 confirm – DNMT1 inhibition confirmation, single concentration; 2,300 tested, 8% active; AID 602385; inhibition, % at 10 µM; DNMT1 molecular beacon HinP1I cleavage, fluorescence; shares compounds with DNMT1 inh;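 active means average inhibition of at least 30% in the single-concentration confirmation test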
DNMT1 interf – beacon fluorescence artifact counter-screen | shares compounds with DNMT1 inh | activation (fluorescence interference), % at 10 µM | 2,300 tested, 1% active | AID 602387 | DNMT1 molecular beacon spectral interference counterscreen, fluorescence 485/520;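 active means activation of at least 30% at 10 µM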;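 further: DNMT1 catalytic domain with a HinP1I cleavage step and a FAM/dabcyl DNA beacon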
STEP conf – confirmation of human STEP phosphatase inhibitors; shares compounds with STEP block; 520 tested, 32% active; inhibition, % at 20 µM; recombinant STEP, OMFP fluorogenic substrate, fluorescence; AID 623866; call rule not given here;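 further: 0% = enzyme with substrate plus DMSO and 100% = substrate without enzyme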
An asterisk follows results filed as active; . = not tested or not shown. Sampled rows, rich in hits. Any-hit rate of the full collection: about 2.1%.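 How the source made its calls, unless noted: active means inhibition of at least 30% at 20 µM; inactive means the rest.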

SMILES	SUMO1-SIM PPI	GRK2 inh	DNMT1 inh	Scp1 inh	STEP block	LMPTP inh	Scp-1 conf	MG interference	Scp1 DSF	STEP conf	others
CC(C)c1ccc([C@@H]2O[C@H](C)CC3=C2C(=O)OC(C)(C)O3)cc1	1	.	.	.	.	-1	.	.	.	.
CC(C)n1cc(/C=N/Nc2ccc(Cl)c(C(=O)O)c2)c2ccccc21	114*	34	82*	.	91*	54*	.	.	.	.	DNMT1 confirm=14;DNMT1 interf=3
Cc1nn(CCCC(=O)NCc2ccc(F)cc2)c(C)c1[N+](=O)[O-]	-2	0	2	-7	-3	-3	.	.	.	.
Cc1ccsc1/C=C/C1=Cc2c(sc(NC(=O)CSc3n[nH]c(N)n3)c2C#N)C(C)(C)C1	32	9	90*	58*	12	10	25	-14	.	.	DNMT1 confirm=4;DNMT1 interf=1
O=C1C=CC(=Nc2ccc3c(c2)Cc2cc(F)ccc2-3)O1	8	.	-16	11	0	1	.	.	.	.
Cc1ccccc1Cn1cc(S(=O)(=O)c2ccc(C(C)C)cc2)c(=O)c2cc3c(cc21)OCO3	-20	1	-9	-25	1	2	.	.	.	.
CCOC(=O)c1ccc(S(=O)(=O)N2CCN(c3ccccn3)CC2)cc1	6	0	2	-1	-2	4	.	.	.	.
CC1(c2nnnn2Cc2ccccc2)CCC(=O)N1Cc1ccco1 (stereo not drawn)	-1	.	.	.	.	-2	.	.	.	.
O=C(N/N=C/c1cccc([N+](=O)[O-])c1)c1cc2c(ccc3ccccc32)o1	5	0	44	99*	99*	64*	68*	-12	-11	32
O=C1NC(=S)N(C(=O)c2ccc(F)cc2)/C1=C/c1cccnc1	-18	1	4	95*	43*	18	56*	-17	3	14
CC(C)Oc1cc(F)ccc1-c1cc(C(=O)Nc2cccc(C(F)(F)F)c2)[nH]n1	2	.	-5	.	-1	3	.	.	.	.
CCOc1ccccc1NC(=O)c1ccc(OCC)c([N+](=O)[O-])c1	0	0	2	-7	3	-1	.	.	.	.
COc1ccccc1C(=O)Nc1ccc(N2CCCCC2)cc1	0	0	-8	0	-2	1	.	.	.	.
Cc1ccc(-n2nc3ccc(NC(=O)c4cccc([N+](=O)[O-])c4C)cc3n2)cc1	-1	0	63*	-1	1	2	.	.	.	.	DNMT1 confirm=4;DNMT1 interf=3
O=C1c2cccc3cccc(c23)C(=O)N1c1ccc2ncccc2c1	-27	0	4	101*	100*	37	74*	-19	2	9
N=c1c2ccccc2nnn1-c1ccc(C(F)(F)F)cc1	-6	0	24	73*	94*	68*	62*	-11	-5	17
